Calls of active or inactive are those of the source. The rule behind the calls is not given here.
Columns and labels:
[1] = Metabolic stability of compound in rat liver microsomes assessed as compound remaining after 10 mins; assay type: ADME, Microsome; settings: read-out: Stability
MC-38 [2] = experiment: (§1) Antitumour activity against mouse MC38 cells allografted in C57Bl/6 mouse assessed as reduction in tumour growth at 3.75 mg/kg, po dosed every 3 days on and 4 days off treatment regime and cotreated with anti-PD1 at 10 mg/kg, ip every 4 days for 3 doses by digital caliper analysis; assay type: functional, organism-based
In short: (§2)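 MC38 cells (0.1 mL at 1 × 10^7 cells/mL) were implanted subcutaneously in the right flank of C57/BL6 mice. Randomization was at about 100 mm3, typically day 5. Oral dosing ran 3 days on, 4 days off, over 28 days. Anti-PD-1 was given at 10 mg/kg IP every 4 days for three doses, with isotype MOPC-21 IgG1 as control on the same schedule.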

[3] = Half life in dog liver microsomes in presence of NADPH; assay type: ADME, Canis lupus familiaris, Microsome
[4] = Protein binding in human serum assessed as unbound fraction; assay type: ADME, cell-free
TGF-beta receptor type-1 [5] = biological target: TGF-beta receptor type-1 (Homo sapiens, UniProt P36897, T204D); experiment: Inhibition of His-tagged TGFBR1 kinase domain T204D mutant (unknown origin) incubated for 1 hr by HTRF analysis
Chain of TGF-beta receptor type-1 (Homo sapiens, UniProt P36897, T204D) (P36897 34-503 T204D limits assumed): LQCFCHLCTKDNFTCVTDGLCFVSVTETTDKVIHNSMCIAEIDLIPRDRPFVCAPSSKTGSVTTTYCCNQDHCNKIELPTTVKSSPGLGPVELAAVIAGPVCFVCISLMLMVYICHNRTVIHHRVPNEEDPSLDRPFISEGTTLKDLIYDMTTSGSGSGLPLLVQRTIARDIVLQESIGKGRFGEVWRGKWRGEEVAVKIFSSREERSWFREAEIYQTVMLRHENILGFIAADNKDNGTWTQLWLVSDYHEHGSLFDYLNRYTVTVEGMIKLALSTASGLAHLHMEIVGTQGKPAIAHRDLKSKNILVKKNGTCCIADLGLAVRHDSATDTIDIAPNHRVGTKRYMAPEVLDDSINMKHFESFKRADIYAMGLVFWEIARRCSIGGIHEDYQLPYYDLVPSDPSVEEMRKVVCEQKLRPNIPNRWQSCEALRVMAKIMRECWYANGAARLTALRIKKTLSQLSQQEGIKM

[6] = Protein binding in mouse serum assessed as unbound fraction; assay type: ADME, cell-free
[7] = Half life in mouse liver microsomes in presence of NADPH; assay type: ADME, Microsome
[8] = Half life in rat liver microsomes in presence of NADPH; assay type: ADME, Microsome
[9] = Half life in mouse liver microsomes in presence of UGT/UDPGA; assay type: ADME, Microsome
[10] = Half life in rat liver microsomes in presence of UGT/UDPGA; assay type: ADME, Microsome
[11] = Half life in rat hepatocytes; assay type: ADME, cell-based, Hepatocyte
Cytochrome P450 2C19 [12] = biological target: T1, Cytochrome P450 2C19 (Homo sapiens, UniProt P33261); experiment: Inhibition of recombinant CYP2C19 (unknown origin); assay type: ADME
T1 sequence (P33261 whole entry): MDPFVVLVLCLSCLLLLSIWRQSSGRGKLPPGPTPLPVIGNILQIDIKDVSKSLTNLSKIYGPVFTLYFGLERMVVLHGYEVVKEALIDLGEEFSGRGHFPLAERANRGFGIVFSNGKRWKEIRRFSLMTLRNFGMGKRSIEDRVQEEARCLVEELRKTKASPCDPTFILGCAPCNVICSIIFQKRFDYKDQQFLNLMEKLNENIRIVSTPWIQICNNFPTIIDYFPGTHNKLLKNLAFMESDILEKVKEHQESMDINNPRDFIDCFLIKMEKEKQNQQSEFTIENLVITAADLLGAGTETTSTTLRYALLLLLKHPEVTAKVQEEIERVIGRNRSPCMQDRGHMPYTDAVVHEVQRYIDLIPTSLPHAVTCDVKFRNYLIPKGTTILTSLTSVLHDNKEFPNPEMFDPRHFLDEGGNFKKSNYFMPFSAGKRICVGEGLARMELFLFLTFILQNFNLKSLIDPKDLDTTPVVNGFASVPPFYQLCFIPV

Cytochrome P450 2D6 [13] = biological target: T2, Cytochrome P450 2D6 (Homo sapiens, UniProt P10635); experiment: Inhibition of recombinant CYP2D6 (unknown origin); assay type: ADME
T2 sequence (P10635 whole entry): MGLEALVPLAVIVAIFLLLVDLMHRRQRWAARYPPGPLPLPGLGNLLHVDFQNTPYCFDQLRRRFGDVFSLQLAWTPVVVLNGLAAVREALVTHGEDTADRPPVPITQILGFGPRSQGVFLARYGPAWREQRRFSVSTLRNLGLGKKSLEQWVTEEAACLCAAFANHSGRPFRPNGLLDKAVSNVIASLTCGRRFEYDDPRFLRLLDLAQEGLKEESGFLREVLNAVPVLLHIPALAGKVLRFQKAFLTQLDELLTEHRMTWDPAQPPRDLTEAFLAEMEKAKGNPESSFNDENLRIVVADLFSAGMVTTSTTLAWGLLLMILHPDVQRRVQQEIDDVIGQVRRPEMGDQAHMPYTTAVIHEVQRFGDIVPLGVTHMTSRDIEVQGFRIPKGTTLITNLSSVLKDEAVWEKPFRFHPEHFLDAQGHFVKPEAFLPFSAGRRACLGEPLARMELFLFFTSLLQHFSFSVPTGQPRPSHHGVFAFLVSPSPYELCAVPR

Cytochrome P450 3A4 = Cytochrome P450 3A4 (Homo sapiens, UniProt P08684); experiment: Inhibition of recombinant CYP3A4 (unknown origin); assay type: ADME
Chain of Cytochrome P450 3A4 (P08684 whole entry): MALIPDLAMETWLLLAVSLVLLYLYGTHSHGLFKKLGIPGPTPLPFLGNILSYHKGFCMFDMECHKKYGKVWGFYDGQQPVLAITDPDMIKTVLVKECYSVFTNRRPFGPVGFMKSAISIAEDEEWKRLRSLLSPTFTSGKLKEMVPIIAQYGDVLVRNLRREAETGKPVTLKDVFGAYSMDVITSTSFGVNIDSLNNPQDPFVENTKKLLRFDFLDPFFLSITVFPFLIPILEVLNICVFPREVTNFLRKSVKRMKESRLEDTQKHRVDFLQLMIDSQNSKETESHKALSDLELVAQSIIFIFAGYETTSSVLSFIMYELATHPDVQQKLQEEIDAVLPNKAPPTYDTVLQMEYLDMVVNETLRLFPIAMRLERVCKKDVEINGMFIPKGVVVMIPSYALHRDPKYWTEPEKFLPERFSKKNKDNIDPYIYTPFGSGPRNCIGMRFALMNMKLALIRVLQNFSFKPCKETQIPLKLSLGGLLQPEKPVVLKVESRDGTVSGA

[14] = Clearance in Balb/C mouse at 5 mg/kg, iv; assay type: ADME, organism-based; settings: in vivo
In short: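 Male Balb/C mice, n = 3, dosed at 5 mg/kg iv or 10 mg/kg po. The vehicle was 70% 25 mM acetate buffer pH 4.0, 5% ethanol and 25% PEG 400.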

[15] = Volume of distribution at steady state in Balb/C mouse at 5 mg/kg, iv; assay type: ADME, organism-based; settings: in vivo, read-out: Vdss
In short: (§3)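 Male Balb/C mice (n = 3) dosed iv at 5 mg/kg and po at 10 mg/kg. Vehicle was 70% 25 mM acetate buffer pH 4.0, 5% ethanol and 25% PEG 400.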

[16] = Oral bioavailability in Balb/C mouse at 10 mg/kg; assay type: ADME, organism-based; settings: in vivo; in short: as §3
[17] = Total AUC in Sprague Dawley rat at 10 mg/kg, po; assay type: ADME, organism-based; set-up: dose 10 mg/kg, route oral, time AUCmax; settings: in vivo
In short: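 Male Sprague–Dawley rats (n = 3) received a PEG400 solution iv at 5 mg/kg and po at 10 mg/kg.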

[18] = Total AUC in Beagle dog at 1 mg/kg, iv; assay type: ADME, organism-based, Canis lupus familiaris; set-up: dose 1 mg/kg, time AUCmax, route intravenous; settings: in vivo
In short: (§4)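 Male Beagle dogs (n = 2) were pretreated with pentagastrin and dosed iv at 1 mg/kg and po at 5 mg/kg. The oral vehicle was 5% ethanol, 45% PEG400 and 50% 25 mM acetate buffer pH 4.0. The iv vehicle was 5:45:50 EtOH/PEG400/saline at 1 mL/kg.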

[19] = Total AUC in Beagle dog at 5 mg/kg, po; assay type: ADME, organism-based, Canis lupus familiaris; set-up: dose 5 mg/kg, route oral, time AUCmax; settings: in vivo; in short: as §4
[20] = Tmax in Beagle dog at 5 mg/kg, po; assay type: ADME, organism-based, Canis lupus familiaris; settings: in vivo; in short: as §4
[21] = Clearance in Beagle dog at 1 mg/kg, iv; assay type: ADME, organism-based, Canis lupus familiaris; settings: in vivo
In short: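 Male Beagle dogs, n = 2, pretreated with pentagastrin. The po dose of 5 mg/kg was in 5% ethanol, 45% PEG400 and 50% 25 mM acetate buffer pH 4.0. The iv dose of 1 mg/kg was in 5:45:50 EtOH/PEG400/saline at 1 mL/kg.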

[22] = Volume of distribution at steady state in Beagle dog at 1 mg/kg, iv; assay type: ADME, organism-based, Canis lupus familiaris; settings: in vivo, read-out: Vdss; in short: as §4
[23] = Cardiovascular toxicity in rat assessed as valvulo-pathy at 1 mg/kg, po for 10 days; assay type: organism-based; settings: in vivo, 240 h
In short: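 Exploratory toxicology studies of 10 days with daily oral dosing in rats and dogs. Cardiovascular findings, including valvulopathy and aortic pathology, were assessed.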

[24] = Cardiovascular toxicity in dog at 5 mg/kg, po dosed every 3 days on and 4 days off treatment regime for 1 month; assay type: organism-based, Canis lupus familiaris; settings: in vivo
Cytochrome P450 2C19 [25] = biological target: T1, Cytochrome P450 2C19; experiment: Induction of recombinant CYP2C19 (unknown origin) up to 24 microM; assay type: ADME; settings: recombinant enzyme
Cytochrome P450 2D6 [26] = biological target: T2, Cytochrome P450 2D6; experiment: Induction of recombinant CYP2D6 (unknown origin) up to 24 microM; assay type: ADME; settings: recombinant enzyme
MC-38 [27] = experiment: as §1, with “doses measured for ten doubling times after cessation of treatment” for “doses”; assay type: functional, organism-based; in short: as §2
TGF-beta receptor type-1 [28] = biological target: T3, TGF-beta receptor type-1 (Homo sapiens, UniProt P36897); experiment: Inhibition of TGFBR1 in human biochemical assay assessed as apparent inhibition constant; settings: read-out: Ki(app)
T3 sequence (P36897 whole entry): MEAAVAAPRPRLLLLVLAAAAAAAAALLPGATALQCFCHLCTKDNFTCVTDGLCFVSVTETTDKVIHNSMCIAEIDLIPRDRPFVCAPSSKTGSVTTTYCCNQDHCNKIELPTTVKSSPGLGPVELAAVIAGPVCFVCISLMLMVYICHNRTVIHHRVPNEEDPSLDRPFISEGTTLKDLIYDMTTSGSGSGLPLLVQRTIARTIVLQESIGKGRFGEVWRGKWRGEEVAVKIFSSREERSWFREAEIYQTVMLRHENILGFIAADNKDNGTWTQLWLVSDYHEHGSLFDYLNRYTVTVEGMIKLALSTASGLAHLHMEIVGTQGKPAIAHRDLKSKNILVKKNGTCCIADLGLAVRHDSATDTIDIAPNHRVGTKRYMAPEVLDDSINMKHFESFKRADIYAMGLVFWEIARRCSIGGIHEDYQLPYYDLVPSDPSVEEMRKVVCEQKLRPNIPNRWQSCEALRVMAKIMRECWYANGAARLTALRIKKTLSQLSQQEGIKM

remaining at 10 min [1]: 91%
half-life [3]: 37 min
fraction unbound [4]: 0.1
IC50 (TGF-beta receptor type-1 [5]): 1.6 nM
fraction unbound [6]: 0.12
half-life [7]: 28 min
half-life [8]: 50 min
half-life [9]: > 120 min
half-life [10]: > 120 min
half-life [11]: 320 min
IC50 (Cytochrome P450 2C19 [12]): > 20000 nM
IC50 (Cytochrome P450 2D6 [13]): > 20000 nM
IC50 (Cytochrome P450 3A4): > 20000 nM
clearance [14]: 8.3 mL/min/kg
Vd [15]: 4.5 L/kg
bioavailability [16]: > 100%
AUC [17]: 90.8 µM·h
AUC [18]: 7 µM·h
AUC [19]: 35 µM·h
Tmax [20]: 40.2 min
clearance [21]: 6.4 mL/min/kg
Vd [22]: 1.1 L/kg
Activity (Cytochrome P450 2C19 [25]): Not Active
Activity (Cytochrome P450 2D6 [26]): Not Active
Ki (TGF-beta receptor type-1 [28]): 0.8 nM
SMILES: N#Cc1cnc2ccc(-c3c(-c4ccc(F)c(Cl)c4)ncn3CCO)nn12
inhibition (MC-38 [2]): Active
Activity [23]: Toxic
Activity [24]: Non-Toxic
inhibition (MC-38 [27]): Active
